Consider 2 compounds from ChEMBL document CHEMBL4680184, “Simple amphiphilic α-hydrazido acids: Rational design, synthesis, and in vitro bioactivity profile of a novel class of potential antimicrobial compounds” (Eur J Med Chem, 2020).

One test deals with Enterococcus faecalis. The experiment in a line: Antibacterial activity against Enterococcus faecalis ATCC 29212. It is filed as functional. The essentials: (§1)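 Compounds dissolved in sterile water at the highest achievable concentration, then serially diluted in Mueller-Hinton II broth per CLSI broth microdilution. Strains grown 6 h in BHI, diluted in MHII to 1 × 10^6 cfu/mL final. Aerobic incubation 37 °C, 24 h; tetracycline internal control; bacteria-only growth controls. MIC = lowest concentration with no visible growth; triplicate.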

Test [1] concerns Staphylococcus aureus. The experiment in a line: Antibacterial activity against Staphylococcus aureus ATCC 29213. The class given is functional. The method in brief:
(§2)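 Broth microdilution per CLSI: strains grown 6 h in BHI broth, diluted in Mueller-Hinton II broth to 1 × 10^6 cfu/mL, mixed 1:1 with serial dilutions of compound in MHII (compounds dissolved in sterile water); aerobic incubation 37 °C, 24 h. MIC = lowest concentration with no visible growth. Tetracycline internal control; triplicate.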

For test [2], the system named is Escherichia coli. The test is described as follows: Antibacterial activity against Escherichia coli ATCC 25922. It is filed as functional. The method in brief:
as §2

The subject of the next test is Pseudomonas aeruginosa. The test is described as follows: microbe, parasite or virus in culture. Particulars: ATCC 27853.
For the next test, the system named is Enterococcus faecium. The experiment in a line: Antibacterial activity against Enterococcus faecium ATCC 135562 by broth microdilution method. The class given is functional. The method in brief:
as §1

Test [3] has as its system Staphylococcus aureus. The experiment in a line: Antibacterial activity against Staphylococcus aureus ATCC 29213 by broth microdilution method. The class given is functional. The method in brief:
as §1
For orientation: Dilution methods test growth across graded concentrations, often in twofold steps.

The test system of test [4] is Escherichia coli. The experiment in a line: Antibacterial activity against Escherichia coli ATCC 25922 by broth microdilution method.

Values after ≈ are worked out from the molar mass of the structure shown.

`CN(C)[C@@H]1C(O)=C(C(N)=O)C(=O)[C@@]2(O)C(O)=C3C(=O)c4c(O)cccc4[C@@](C)(O)[C@H]3C[C@@H]12` [TETRACYCLINE]: the MIC worked out at 8 µg/mL (≈ 18 µM) with Enterococcus faecalis, 0.12 µg/mL (≈ 0.27 µM) against Staphylococcus aureus [1], 0.5 µg/mL (≈ 1.13 µM) against Escherichia coli [2] and 8 µg/mL (≈ 18 µM) in the test with Pseudomonas aeruginosa.

Turning to “H-GIGKFLKKAKKFGKAFVKILKK-NH2 [PEXIGANAN]”, the MIC in the test on Enterococcus faecium is 64 µg/mL; against Staphylococcus aureus [3] it was 8 µg/mL; with Escherichia coli [4], 16 µg/mL.
